Measurements reported in PMC5598371 (Toxicology Reports, 2015).

What was measured:
[1] = test system: HGF/HPLF/HPC vs human OSCC cell lines; experiment: Tumor-specificity; format: cell-based; conditions: TS x (1/B) x 100; HGF/HPLF/HPC as normal cells
[2] = test system: Pulp cell (HPC); conditions: read-out: 50% cytotoxic concentration (CC50), normal; cited from earlier work
[3] = test system: HGF/HPLF/HPC vs human OSCC cell lines; conditions: mean CC50 HGF/HPLF/HPC / mean CC50 OSCC lines; cited from earlier work
[4] = Cytotoxic activity, MTT method; format: cell-based; conditions: human, oral keratinocytes (HOK), normal epithelial cells
Outline: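 HOK grown in keratinocyte growth supplement medium, harvested with 0.25% trypsin-0.025% EDTA. Seeded at 2.5 × 10^3 cells/0.1 ml, grown 48 h, then medium replaced with fresh medium containing test compound dilutions (80 mM DMSO stocks; final DMSO usually below […]) or matched DMSO vehicle. After incubation, 0.2 mg/ml MTT for 3 h, DMSO lysis, A540. CC50 from dose–response curve.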

[5] = test system: Periodontal ligament fibroblast (HPLF); conditions: read-out: 50% cytotoxic concentration (CC50), normal; cited from earlier work
[6] = Cytotoxic activity, MTT method; format: cell-based; conditions: human
[7] = test system: HOK vs human OSCC cell lines; experiment: Tumor-specificity; format: cell-based; conditions: for Tumor-specificity index (TS) E/B: CC50 HOK / mean CC50 OSCC lines; for Potency-selectivity expression (PSE) E/B^2: TS x (1/B) x 100, HOK as normal cells
[8] = test system: HGF vs Ca9-22; conditions: CC50 HGF / CC50 Ca9-22; cited from earlier work
[9] = test system: Gingival fibroblast (HGF); conditions: read-out: 50% cytotoxic concentration (CC50), normal (C); cited from earlier work
[10] = test system: Ca9-22; conditions: read-out: 50% cytotoxic concentration (CC50); Ca9-22, derived from gingiva (A); cited from earlier work
[11] = test system: HSC-2; conditions: read-out: 50% cytotoxic concentration (CC50); HSC-2, derived from tongue; cited from earlier work
[12] = test system: HSC-3; conditions: read-out: 50% cytotoxic concentration (CC50); HSC-3, derived from tongue; cited from earlier work
[13] = test system: HSC-4; conditions: read-out: 50% cytotoxic concentration (CC50); HSC-4, derived from tongue; cited from earlier work
[14] = test system: HGEP vs human OSCC cell lines; experiment: Tumor-specificity; format: cell-based; conditions: for Tumor-specificity index (TS) F/B: CC50 HGEP / mean CC50 OSCC lines; for Potency-selectivity expression (PSE) F/B^2: TS x (1/B) x 100, HGEP as normal cells
[15] = test system: HSC-2 cells; experiment: Western blot analysis of apoptosis and autophagy markers; format: cell-based, human
Outline: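 HSC-2 cells treated with or without 10 μM for 4, 7.5 or 23 h. Laemmli whole-cell lysates (5 × 10^4 cells/lane) run on 12% SDS-PAGE and blotted to PVDF. Blocked 1 h in 5% BSA/TBS-Tween (pH 7.6). Primary anti-PARP, anti-caspase-3, anti-LC3 (1:1000) and anti-GAPDH (1:20,000) overnight at 4 °C, then HRP anti-rabbit 1 h at room temperature. Chemiluminescent detection; band densities expressed relative to GAPDH.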

[16] = test system: HSC-2 cells; experiment: Metabolomic analysis; format: cell-based, human
Outline: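 HSC-2 seeded 5 × 10^5 cells/10 ml, grown 48 h, re-fed for 30 min at 37 °C, then treated 3 h with 0, 1, 3 or 10 μM. Trypan-blue cell counts taken. Extraction: mannitol wash, then methanol with internal standards, chloroform/water partition and 5 kDa ultrafiltration. CE-TOFMS run in cation (1 M formic acid) and anion (50 mM ammonium acetate, pH 8.5) modes. One-point external calibration, normalised per cell. Quadruplicates, mean ± S.D., FDR-corrected p.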

[17] = test system: HSC-2 cells; experiment: Fine cell structure under transmission electron microscope; format: cell-based, human; conditions: 3 h with 3 or 10 μM, compared with control cells
Outline: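 HSC-2 cells were seeded at 5 × 10^5 cells/10 ml and […]. After a medium change, near-confluent cells were exposed 3 h to test compound (0, 3 or 10 μM) and washed in cold PBS. Fixation: 2% glutaraldehyde/0.1 M cacodylate pH 7.4, 1 h, 4 °C, then scraped, pelleted and post-fixed 90 min in 1% OsO4. Dehydrated, Araldite-embedded, thin sections stained with uranyl acetate and lead citrate; TEM at ×5000, 100 kV.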

[18] = Effect of tetraethylammonium or cycloheximide on cytotoxicity; format: cell-based; conditions: Supplementary Fig. 3
[19] = test system: HSC-2 cells; experiment: Time course of cytotoxicity induction; format: cell-based, human
Outline: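 Pulse-chase in HSC-2 (DMEM, 10% heat-inactivated FBS, 37 °C, 5% CO2). Cells seeded at 2.5 × 10^3/0.1 ml and grown 48 h. Exposed to graded test compound concentrations for varied times, then switched to drug-free medium until 47 h after first addition. Viability by MTT (0.2 mg/ml, 3 h, A540). CC50 from dose–response curve. Triplicates (Exp. I), quadruplicates (Exp. II).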

[20] = 3 h, 1, 3 or 10 μM, not significant

O=c1[nH]cc(F)c(=O)[nH]1 [5-FU, 5-fluorouracil, reference compound]
Potency-selectivity expression (PSE) D/B^2 [1]: >309 | CC50 [2]: > 1000 µM | Tumor-specificity index (TS) D/B [3]: >55.6 | CC50 [4]: 24.7 µM | CC50 [5]: > 1000 µM | CC50 [6]: 18.8 µM | Tumor-specificity index (TS) E/B [7]: 1.4 | Potency-selectivity expression (PSE) E/B^2 [7]: 7.8 | Tumor-specificity index (TS) C/A [8]: >34.5 | CC50 [9]: > 1000 µM | CC50 [10]: 29 µM | CC50 [11]: 13 µM | CC50 [12]: 16 µM | CC50 [13]: 13 µM | Tumor-specificity index (TS) F/B [14]: 1.0 | Potency-selectivity expression (PSE) F/B^2 [14]: 5.6

COc1ccc2occ(/C=C/c3ccc(O)cc3)c(=O)c2c1 [compound 11, (E)-3-(4-hydroxystyryl)-6-methoxy-4H-chromen-4-one]
Potency-selectivity expression (PSE) D/B^2 [1]: 3450 | CC50 [2]: 272 µM | LC3-II expression (autophagy marker) ([15]; 10 μM for 4, 7.5 and 23 h): decreased time-dependently to undetectable level | cleaved PARP1 and caspase-3 (apoptosis marker) ([15]; 10 μM, 23 h after treatment): appearance of cleaved PARP1 and caspase-3 | full length PARP ([15]; 10 μM, 23 h after treatment): loss of full length PARP | type of cell death ([15]; 10 μM, HSC-2): induced apoptotic cell death after suppression of autophagy | intracellular concentration of 2-oxoglutarate ([16]; 3 h, 1, 3 and 10 μM, Fig. 6A): reduced, but not significantly | intracellular concentrations of 4-methyl-2-oxopentanoate, 2-hyroxyglutarate, creatine, 2-oxoisopentanoate (Q < 0.2), glycine and choline (p < 0.05) ([16]; 3 h, 1, 3 and 10 μM, Fig. 6A): significantly reduced | intracellular concentrations of diethanolamine and CDP-choline ([16]; 3 h, 1, 3 and 10 μM, Fig. 6B): increased, but not significantly | intracellular concentrations of proline, asparagine, DHAP, Ru5P, transcinnamate, γ-butyrobetaine (Q < 0.2) and glutamic acid (p < 0.05) ([16]; 3 h, 1, 3 and 10 μM, Fig. 6B): significantly increased | NADH/NAD+ ratio [16, 20]: minor increase | glycolytic metabolites (glucose-6-phosphate, fructose 6-phosphate, fructose 1,6-bisphospate, 3-phosphoglyceric acid) [16, 20]: minor increase | intracellular concentration of metabolites in TCA cycle (citrate, cis-aconiate, succinate, fumarate, malate) [16, 20]: minor reduction | lactate [16, 20]: minor reduction | polyamine pathway (putrescine, spermidine) [16, 20]: minor reduction | ratio of AMP/ATP [16, 20]: minor reduction | ratio of GMP/GTP [16, 20]: minor reduction | urea cycle (citrullin, arginine, ornithine) [16, 20]: no change or minor reduction | extracellular concentration of diethanolamine after treatment ([16]; culture medium, before treatment 12.1 ± 13.4 μM): 11.8 ± 5.3 µM | Tumor-specificity index (TS) D/B [3]: 69.0 | mitochondrial vacuolization [17]: mitochondrial vacuolization became prominent | CC50 [4]: 19 µM | CC50 [5]: 74 µM | CC50 [6]: > 800 µM | Tumor-specificity index (TS) E/B [7]: 9.5 | Potency-selectivity expression (PSE) E/B^2 [7]: 475 | Tumor-specificity index (TS) C/A [8]: 31.9 | CC50 [9]: 67 µM | CC50 [10]: 2.1 µM | CC50 [11]: 1 µM | CC50 [12]: 3.6 µM | CC50 [13]: 1.2 µM | effect of BH blocker (tetraethylammonium) on cytotoxicity [18]: not inhibited | effect of pretreatment with cycloheximide on cytotoxicity [18]: inhibited | Tumor-specificity index (TS) F/B [14]: >400 | Potency-selectivity expression (PSE) F/B^2 [14]: >20000 | CC50 ([19]; Homo sapiens, HSC-2, Exp. I, exposure time 21 h, drug-free medium until 47 h): < 1.56 µM | dead cells produced ([19]; higher concentrations, Fig. 2): more than 90% | treatment time at which cytotoxicity was triggered ([19]; pulse-chase, HSC-2): 3 h

COc1cccc2c1C(=O)c1c(O)c3c(c(O)c1C2=O)C[C@@](O)(C(=O)CO)C[C@@H]3O[C@H]1C[C@H](N)[C@H](O)[C@H](C)O1 [Doxorubicin, doxorubicin, reference compound]
Potency-selectivity expression (PSE) D/B^2 [1]: >17333 | CC50 [2]: > 10 µM | Tumor-specificity index (TS) D/B [3]: >26.0 | CC50 [4]: 1.31 µM | CC50 [5]: 0.87 µM | CC50 [6]: 0.027 µM | Tumor-specificity index (TS) E/B [7]: 8.7 | Potency-selectivity expression (PSE) E/B^2 [7]: 5800 | Tumor-specificity index (TS) C/A [8]: 3.3 | CC50 [9]: 0.87 µM | CC50 [10]: 0.26 µM | CC50 [11]: 0.12 µM | CC50 [12]: 0.11 µM | CC50 [13]: 0.094 µM | Tumor-specificity index (TS) F/B [14]: 0.2 | Potency-selectivity expression (PSE) F/B^2 [14]: 133

COc1ccc(/C=C/c2coc3ccc(OC)cc3c2=O)cc1 [compound 4, (E)-6-methoxy-3-(4-methoxystyryl)-4H-chromen-4-one]
Potency-selectivity expression (PSE) D/B^2 [1]: 630 | CC50 [2]: 396 µM | Tumor-specificity index (TS) D/B [3]: 40.3 | CC50 [4]: 70 µM | CC50 [5]: 150 µM | CC50 [6]: 178 µM | Tumor-specificity index (TS) E/B [7]: 10.9 | Potency-selectivity expression (PSE) E/B^2 [7]: 170 | Tumor-specificity index (TS) C/A [8]: 52.0 | CC50 [9]: 229 µM | CC50 [10]: 4.4 µM | CC50 [11]: 4.4 µM | CC50 [12]: 7.7 µM | CC50 [13]: 9.2 µM | effect of pretreatment with cycloheximide on cytotoxicity [18]: inhibited | Tumor-specificity index (TS) F/B [14]: 27.8 | Potency-selectivity expression (PSE) F/B^2 [14]: 434 | dead cells produced ([19]; higher concentrations, Fig. 2): more than 90%

COc1ccc2occ(/C=C/c3cc(OC)c(OC)c(OC)c3)c(=O)c2c1 [compound 6, (E)-6-methoxy-3-(3,4,5-trimethoxystyryl)-4H-chromen-4-one]
Potency-selectivity expression (PSE) D/B^2 [1]: 200 | CC50 [2]: 284 µM | Tumor-specificity index (TS) D/B [3]: 26.1 | CC50 [4]: 77 µM | CC50 [5]: 190 µM | CC50 [6]: 610 µM | Tumor-specificity index (TS) E/B [7]: 5.9 | Potency-selectivity expression (PSE) E/B^2 [7]: 45 | Tumor-specificity index (TS) C/A [8]: 54.4 | CC50 [9]: 544 µM | CC50 [10]: 10 µM | CC50 [11]: 6.8 µM | CC50 [12]: 21 µM | CC50 [13]: 13 µM | effect of pretreatment with cycloheximide on cytotoxicity [18]: inhibited | Tumor-specificity index (TS) F/B [14]: 46.9 | Potency-selectivity expression (PSE) F/B^2 [14]: 361 | viable cells left ([19]; higher concentrations, Fig. 2): 30%
